Read-outs that look alike come from different tables or passages of the source. One block for each molecule: values may come before it.
Legend:
HepG2 cells = assay: DiI-LDL uptake assay; assay type: cell-based, human; conditions: 5 μmol/L, 24 h, then 20 μg/mL DiI-LDL 4 h, fold of vehicle
Outline: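 Washes: PBS/0.4% albumin ×2, PBS ×3. Isopropanol extraction 20 min RT; fluorescence ex 520/em 570 nm; residual cells lysed in 0.5 mol/L NaOH for protein determination.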

[1] = 32 hypercholesterolemic patients, 3 months of treatment; cited from earlier work
[2] = cited from earlier work
PCSK9 mRNA [3] = conditions: read-out: IC50 of decreasing PCSK9 mRNA level; cited from earlier work
[4] = biological target: beta-1 adrenergic receptor (Homo sapiens, UniProt P08588); assay: Calcium mobilization assay, β1 adrenergic receptor antagonist activity; assay type: cell-based; conditions: HEK293 β1-AR/Gα16 cells
Chain of beta-1 adrenergic receptor (P08588 whole entry, species assumed): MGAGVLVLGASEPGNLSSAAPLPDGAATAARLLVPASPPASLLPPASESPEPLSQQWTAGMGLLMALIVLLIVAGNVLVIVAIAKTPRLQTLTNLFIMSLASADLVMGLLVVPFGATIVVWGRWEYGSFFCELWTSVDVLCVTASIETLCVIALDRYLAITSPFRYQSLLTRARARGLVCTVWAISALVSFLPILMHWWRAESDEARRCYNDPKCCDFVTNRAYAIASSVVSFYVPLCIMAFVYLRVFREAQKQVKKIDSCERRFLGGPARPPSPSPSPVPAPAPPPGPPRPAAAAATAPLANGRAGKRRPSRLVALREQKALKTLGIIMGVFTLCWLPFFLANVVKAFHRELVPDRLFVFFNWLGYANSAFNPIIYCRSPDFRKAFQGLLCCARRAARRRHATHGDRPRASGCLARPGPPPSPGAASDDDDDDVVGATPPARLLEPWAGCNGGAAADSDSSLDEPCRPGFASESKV
Outline: (§1)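 HEK293 cells stably co-expressing the receptor and Gα16 were seeded in 96-well plates and grown 24 h. Cells were loaded with 2 μmol/L Fluo-4 AM in HBSS (pH 7.4, BSA 5 g/L, sulfinpyrazone 250 μmol/L) at 37 °C for 45 min. Test compound was added for 10 min at RT, then the respective agonist. Calcium signal was read at ex 485/em 525 nm. IC50 came from nonlinear-regression dose–response curves.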

dopamine D2 = dopamine D2 (Homo sapiens, UniProt P14416); assay: Calcium mobilization assay, dopamine D2 antagonist activity; assay type: cell-based; conditions: HEK293 D2/Gα16 cells
Chain of dopamine D2 (P14416 whole entry): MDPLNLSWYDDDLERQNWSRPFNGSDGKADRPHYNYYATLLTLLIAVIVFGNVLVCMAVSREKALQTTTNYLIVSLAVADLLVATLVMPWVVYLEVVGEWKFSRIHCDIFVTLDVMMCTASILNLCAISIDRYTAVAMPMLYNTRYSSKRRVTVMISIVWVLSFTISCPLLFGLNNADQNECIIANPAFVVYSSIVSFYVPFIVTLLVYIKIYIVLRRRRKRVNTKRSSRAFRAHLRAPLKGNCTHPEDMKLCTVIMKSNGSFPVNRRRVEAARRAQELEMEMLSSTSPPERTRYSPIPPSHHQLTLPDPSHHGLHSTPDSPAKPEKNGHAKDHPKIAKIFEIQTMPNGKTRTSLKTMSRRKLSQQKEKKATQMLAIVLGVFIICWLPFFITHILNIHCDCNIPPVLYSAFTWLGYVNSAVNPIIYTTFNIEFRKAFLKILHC
Outline: as §1

dopamine D1 = dopamine D1 (Homo sapiens, UniProt P21728); assay: Calcium mobilization assay, dopamine D1 antagonist activity; assay type: cell-based; conditions: HEK293 D1/Gα16 cells
Chain of dopamine D1 (P21728 whole entry): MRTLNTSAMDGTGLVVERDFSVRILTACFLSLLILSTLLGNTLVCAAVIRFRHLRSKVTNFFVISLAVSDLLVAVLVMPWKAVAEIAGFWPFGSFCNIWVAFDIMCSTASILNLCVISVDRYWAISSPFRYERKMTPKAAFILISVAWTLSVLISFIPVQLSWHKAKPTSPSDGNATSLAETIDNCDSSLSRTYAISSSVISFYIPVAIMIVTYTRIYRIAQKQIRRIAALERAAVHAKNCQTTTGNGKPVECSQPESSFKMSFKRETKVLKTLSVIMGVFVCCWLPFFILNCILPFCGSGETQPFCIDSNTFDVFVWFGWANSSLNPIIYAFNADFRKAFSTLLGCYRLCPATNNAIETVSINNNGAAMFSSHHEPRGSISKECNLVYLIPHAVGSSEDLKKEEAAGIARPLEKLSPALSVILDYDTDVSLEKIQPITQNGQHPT
Outline: as §1

[5] = biological target: serotonin 5-HT1B receptor (Homo sapiens, UniProt P28222); assay: Whole-cell binding assay, 5-HT1B
Chain of serotonin 5-HT1B receptor (P28222 whole entry): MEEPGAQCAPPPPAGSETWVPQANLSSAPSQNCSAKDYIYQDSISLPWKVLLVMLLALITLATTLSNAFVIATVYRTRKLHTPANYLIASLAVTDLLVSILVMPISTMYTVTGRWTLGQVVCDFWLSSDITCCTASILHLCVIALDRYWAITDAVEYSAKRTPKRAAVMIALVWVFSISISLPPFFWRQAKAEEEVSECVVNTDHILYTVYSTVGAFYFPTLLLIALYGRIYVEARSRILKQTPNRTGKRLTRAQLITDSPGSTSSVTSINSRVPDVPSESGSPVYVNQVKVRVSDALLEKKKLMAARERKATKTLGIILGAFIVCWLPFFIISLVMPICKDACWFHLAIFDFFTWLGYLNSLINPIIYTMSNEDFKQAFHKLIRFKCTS
Outline: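 CHO-K1 cells stably expressing 5-HT1B were seeded at 3 × 10⁴ cells/well and assayed 24 h later. Cells were incubated overnight at 4 °C with 1 nmol/L ³H-GR125743 or ³H-mesulergine plus unlabeled test compound (1.28 nmol/L–100 μmol/L). They were then washed with ice-cold PBS and lysed (PBS, 20 mmol/L Tris-HCl, 1% Triton X-100, pH 7.4). Bound radioactivity was scintillation-counted, and IC50 came from nonlinear regression.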

[6] = In vivo cholesterol-lowering assay in HFD-induced hyperlipidemic hamsters; parameters: species or system Syrian hamster; conditions: 21 days, vs HFD control
Outline: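 Male Syrian hamsters (100–120 g) were acclimatized 7 days, then fed a high-fat diet (0.5% cholesterol) for 1 week. They were randomized to groups of n = 7. Test compound (30 mg/kg) or fenofibrate positive control (100 mg/kg) was given by daily oral gavage for 21 days; controls received 0.5% CMC-Na vehicle. After a 15 h fast, serum was taken under anesthesia and TC and LDL-C were measured by kit. Mean ± SEM.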

PCSK9 = PCSK9 ELISA in HepG2 cells; assay type: cell-based, human; conditions: read-out: IC50 of PCSK9 protein expression, 24 h
[7] = Pharmacokinetic profiles in male hamsters; assay type: in vivo; conditions: hamster, serum
Outline: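 Male hamsters, n = 3 per group, received test compound either at 20 mg/kg by oral gavage in 0.5% CMC-Na or at 10 mg/kg i.v. in 5% DMSO/10% cremophor EL/85% saline. Blood was drawn at 0, 0.5, 1, 2, 4, 6, 8, 10, 12 and 24 h, and serum was separated at 4000×g for 10 min. Serum levels were measured by LC/MS/MS. Parameters are averages of three runs.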

LDLR = assay: Western blot analysis of LDLR expression in HepG2 cells; assay type: cell-based, human; conditions: 5 μmol/L, 24 h
PCSK9 mRNA [8] = assay: Real-time PCR of PCSK9 mRNA in HepG2 cells; assay type: cell-based; conditions: Homo sapiens, HepG2, 24 h, read-out: IC50 of PCSK9 mRNA expression
hERG channel = hERG channel (Homo sapiens, UniProt Q12809); assay: hERG testing; assay type: cell-based
Chain of hERG channel (Q12809 whole entry): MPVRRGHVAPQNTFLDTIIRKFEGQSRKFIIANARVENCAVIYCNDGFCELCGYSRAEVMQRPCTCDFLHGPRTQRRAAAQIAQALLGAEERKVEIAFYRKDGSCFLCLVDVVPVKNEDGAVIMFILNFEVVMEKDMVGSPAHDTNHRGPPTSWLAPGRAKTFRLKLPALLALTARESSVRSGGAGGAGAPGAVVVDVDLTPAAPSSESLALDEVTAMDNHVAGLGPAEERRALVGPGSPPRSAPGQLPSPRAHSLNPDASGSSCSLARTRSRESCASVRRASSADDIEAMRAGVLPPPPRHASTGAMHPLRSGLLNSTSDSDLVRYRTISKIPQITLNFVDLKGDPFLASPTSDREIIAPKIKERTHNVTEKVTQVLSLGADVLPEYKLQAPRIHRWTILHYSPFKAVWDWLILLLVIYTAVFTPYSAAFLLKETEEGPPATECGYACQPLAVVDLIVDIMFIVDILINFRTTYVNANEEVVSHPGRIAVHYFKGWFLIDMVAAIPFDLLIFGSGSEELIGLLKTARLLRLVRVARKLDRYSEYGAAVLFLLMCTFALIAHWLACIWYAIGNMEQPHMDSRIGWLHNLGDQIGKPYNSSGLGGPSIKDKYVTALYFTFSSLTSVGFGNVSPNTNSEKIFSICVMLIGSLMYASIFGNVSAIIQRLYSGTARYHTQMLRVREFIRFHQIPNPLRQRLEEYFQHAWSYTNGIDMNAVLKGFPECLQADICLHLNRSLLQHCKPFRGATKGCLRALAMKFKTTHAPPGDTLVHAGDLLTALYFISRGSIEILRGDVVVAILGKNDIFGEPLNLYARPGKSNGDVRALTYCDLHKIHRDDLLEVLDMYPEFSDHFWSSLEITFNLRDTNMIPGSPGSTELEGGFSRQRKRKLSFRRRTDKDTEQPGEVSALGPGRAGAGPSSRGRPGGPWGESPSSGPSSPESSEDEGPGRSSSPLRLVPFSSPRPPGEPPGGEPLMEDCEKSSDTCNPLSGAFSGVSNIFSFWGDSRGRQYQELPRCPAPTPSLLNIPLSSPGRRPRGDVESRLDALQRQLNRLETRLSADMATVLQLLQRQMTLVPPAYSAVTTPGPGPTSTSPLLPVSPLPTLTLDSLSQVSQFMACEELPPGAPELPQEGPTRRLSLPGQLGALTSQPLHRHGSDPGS
Outline: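 FluxOR thallium-flux assay in CHO-hERG-ZG cells kept under G418 and hygromycin B (100 μg/mL each). Cells were plated and held 30 min at RT in the dark, then 16–18 h at 37 °C. Dye loading ran 90 min at RT in the dark, then the medium was swapped for assay buffer and compound added for 20 min at RT in the dark. Fluorescence was recorded every 2 s to 10 s; stimulus buffer was added at 10 s, then recording continued every 1 s to 180 s.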

Structure (SMILES): COc1ccc2cc3[n+](cc2c1OC)CCc1cc2c(cc1-3)OCO2 [Berberine]
- DiI-LDL uptake rate (compared to vehicle, mean±SEM) (HepG2 cells): 1.38±0.03
- reduction of LDL-C [1]: 25%
- reduction of serum total cholesterol (TC) [1]: 29%
- bioavailability (F) [2]: < 1%
- oral bioavailability [2]: ~0%
- IC50 (PCSK9 mRNA [3]): 8.04 µM

- IC50 [4]: > 100 µM
- IC50 (dopamine D2): 17.9 ± 0.86 µM
- IC50 (dopamine D1): 5.56 ± 0.08 µM
- IC50 [5]: 47.2 ± 1.22 µM
Structure (SMILES): COc1cc2c(cc1OCc1ccccc1F)C1Cc3c(n(CO)c4ccccc34)CN1CC2 (centres unmarked) [Compound 8, (2-((2-Fluorobenzyl)oxy)-3-methoxy-5,6,14,14a-tetrahydroindolo[3′,2′:4,5]pyrido[2,1-a]isoquinolin-9(8H)-yl)methanol]
- DiI-LDL uptake rate (compared to vehicle, mean±SEM) (HepG2 cells): 1.04±0.04

- IC50 [4]: ~100 µM
- IC50 (dopamine D2): > 100 µM
- IC50 (dopamine D1): 1.71 ± 0.1 µM
- IC50 [5]: > 100 µM
Structure (SMILES): COc1ccc2c(c1)c1c(n2CO)CN2CCc3cc(OC)c(OCc4ccc(F)cc4)cc3C2C1 (centres unmarked) [Compound 18, (2-((4-Fluorobenzyl)oxy)-3,12-dimethoxy-5,6,14,14a-tetrahydroindolo[3′,2′:4,5]pyrido[2,1-a]isoquinolin-9(8H)-yl)methanol]

- IC50 [4]: ~100 µM
- IC50 (dopamine D2): ~50 µM
- IC50 (dopamine D1): 2.35 ± 0.07 µM
- IC50 [5]: > 100 µM
Structure (SMILES): COc1ccc2c(c1)c1c(n2CO)CN2CCc3cc(OC)c(OCC(F)(F)F)cc3C2C1 (centres unmarked) [Compound 21, (3,12-Dimethoxy-2-(2,2,2-trifluoroethoxy)-5,6,14,14a-tetrahydroindolo[3′,2′:4,5]pyrido[2,1-a]isoquinolin-9(8H)-yl)methanol]
- DiI-LDL uptake rate (compared to vehicle, mean±SEM) (HepG2 cells): 1.45±0.04^∗∗

- IC50 [4]: ≥ 100 µM
- IC50 (dopamine D2): ≥ 100 µM
- IC50 (PCSK9): 1.34 µM
- AUC(0-inf) ([7]; iv, 10 mg/kg): 2090 ng·h/mL
- MRT ([7]; iv, 10 mg/kg): 4.13 h
- clearance ([7]; iv, 10 mg/kg): 84.1 mL/min/kg
- half-life ([7]; iv, 10 mg/kg): 3.61 h
- bioavailability ([7]; oral, 20 mg/kg): 21.9%
- AUC(0-inf) ([7]; po, 20 mg/kg): 1000 ng·h/mL
- Cmax ([7]; po, 20 mg/kg): 169 ng/mL
- MRT ([7]; po, 20 mg/kg): 10.3 h
- half-life ([7]; po, 20 mg/kg): 6.35 h
- IC50 (PCSK9 mRNA [8]): 1.1 µM
- IC50 (dopamine D1): ~100 µM
- IC50 [5]: 13.4 ± 0.51 µM
Structure (SMILES): COc1ccc2c(c1)c1c(n2CO)CN2CCc3cc(OCc4ccccc4)c(OC)cc3C2C1 (centres unmarked) [Compound 22, (3-(Benzyloxy)-2,12-dimethoxy-5,6,14,14a-tetrahydroindolo[3′,2′:4,5]pyrido[2,1-a]isoquinolin-9(8H)-yl)methanol]
- reduction in serum LDL-C ([6]; 30 mg/kg oral gavage daily): 41.4%
- reduction in serum TC ([6]; 30 mg/kg oral gavage daily): 36.7%
- LDLR expression compared to DMSO (LDLR): 2.06 fold
- IC50 (hERG channel): 7.99 µM

Structure (SMILES): CC(C)OC(=O)C(C)(C)Oc1ccc(C(=O)c2ccc(Cl)cc2)cc1 [fenofibrate, reference compound]
- decrease of serum LDL-C ([6]; p.o. 100 mg/kg daily): 79.4%
- decrease of serum TC ([6]; p.o. 100 mg/kg daily): 71.3%
